In article PMC2196277 (The Journal of Experimental Medicine, 1997):

Legend:
H2-K^d [1] = molecular target: T1, H2-K^d (Mus musculus, UniProt P01902); type: cell-based, BALB/c
H2-K^d [2] = molecular target: T1, H2-K^d; type: cell-based, BALB/c; details: infected cells; for half-life of peptide–H2-K^d complexes: normally trafficking H2-K^d (no BFA)
Procedure, shortened: (§1)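 J774 monolayers in antibiotic-free RP10 were infected for 30 min with log-phase L. monocytogenes (OD600 0.1), then kept in 5 μg/ml gentamicin. BFA was added 3 h post-infection, and tetracycline or CHX–ANM at 4 h. Cells were scraped, extracted in 0.1% TFA, homogenised, sonicated, ultracentrifuged and HPLC-fractionated. Fractions were titrated in triplicate on 51Cr-labelled P815 with Kd-restricted CTL clones against synthetic-peptide standards, giving epitopes per infected cell.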

H2-K^d [3] = molecular target: T1, H2-K^d; details: ref [17], [19], [20]; cited from earlier work
[4] = tested on: CTL responding to epitope; details: murine infection with L. monocytogenes; ref [31]; cited from earlier work
[5] = molecular target: T2, H2-K^d (L. monocytogenes-infected J774 cells) (Mus musculus, UniProt P01902); assay: CTL epitope quantification; type: cell-based, BALB/c; details: for loss of epitope in BFA-treated cells after tetracycline: BFA added 3 h and TCN 4 h after infection; for time for which intracellularly retained H2-K^d binds new epitopes: BFA-treated, CHX–ANM 4 h after infection, up to; for epitopes per cell after CHX–ANM treatment: CHX and ANM added 4 h after infection
Procedure, shortened: as §1

[6] = molecular target: T2, H2-K^d (L. monocytogenes-infected J774 cells); details: ref [17], cited from earlier work

T2 sequence (P01902 22-368): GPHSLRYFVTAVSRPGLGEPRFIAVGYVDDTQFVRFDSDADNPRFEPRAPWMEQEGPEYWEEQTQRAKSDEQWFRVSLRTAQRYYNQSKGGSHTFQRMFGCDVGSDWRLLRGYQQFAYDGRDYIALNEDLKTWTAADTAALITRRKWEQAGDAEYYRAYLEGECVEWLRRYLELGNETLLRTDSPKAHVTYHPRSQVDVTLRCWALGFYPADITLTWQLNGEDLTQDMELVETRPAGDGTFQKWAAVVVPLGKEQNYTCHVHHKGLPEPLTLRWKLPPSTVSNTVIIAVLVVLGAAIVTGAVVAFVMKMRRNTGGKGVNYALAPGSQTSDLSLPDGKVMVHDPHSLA
T2 sequence (P01887 21-119, further chain): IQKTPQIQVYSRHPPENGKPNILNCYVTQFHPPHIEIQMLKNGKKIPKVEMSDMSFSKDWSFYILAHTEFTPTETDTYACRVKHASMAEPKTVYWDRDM
T1 sequence (P01902 22-368): as the sequence (P01902 22-368) above
T1 sequence (P01887 21-119, further chain): as the sequence (P01887 21-119, further chain) above

Row | Molecule | effect of BFA on H2-K^d trafficking / retention (H2-K^d [1]) | stability of complex with H2-K^d (summary) (H2-K^d [2]) | half-life of peptide–H2-K^d complexes (H2-K^d [2]) [h] | number of secreted antigen molecules degraded per H2-K^d-associated epitope (H2-K^d [3]) | number of responding CTL relative to p60 449-457 [4] [times] | effect of BFA on amount of epitope extracted ([5]; BFA added 3 h after infection, no tetracycline) | loss of epitope in BFA-treated cells after tetracycline [5] | time for which intracellularly retained H2-K^d binds new epitopes [5] | epitopes per cell after CHX–ANM treatment ([5]; no BFA) | half-life of complexes retained intracellularly with brefeldin A (H2-K^d [2]; + BFA) [h] | generation of epitope relative to p60 217-225 ([6]; L. monocytogenes infected J774 cells) | amount of epitope extracted relative to p60 217-225 ([6]; first few hours of infection, J774) [times] | prevalence of epitope throughout cellular infection ([6]; infected cells, continuous antigen production) | epitopes per cell 3 h after tetracycline ([5]; 3 h after tetracycline (20 μg/ml, added 4 h after infection), no BFA) | increase of epitopes extracted from BFA-treated vs untreated cells ([5]; BFA added 3 h after infection, 6–7 h after infection, no tetracycline) [%] | epitopes per cell at tetracycline addition ([5]; start of drop after tetracycline (20 μg/ml, added 4 h after infection), no BFA)
1 | C[C@H]1CCC/C=C/[C@@H]2C[C@H](O)C[C@H]2[C@H](O)/C=C/C(=O)O1 [BFA, brefeldin A] | induces intracellular retention of H2-K^d molecules in infected J774 cells |  |  |  |  |  |  |  |  |  |  |  |  |  |  | 
2 | KYGVSVQDI [p60 217-225] |  | forms a stable complex with H2-K^d | > 6 | 35 | 10 | not affected by BFA | decreased only minimally | up to 3 h | stops increasing when host cell protein synthesis is inhibited |  |  |  |  |  |  | 
3 | GYKDGNEYI [LLO 91-99, reference compound] |  |  |  | 3–11 |  |  |  |  |  |  |  |  |  |  |  | 
4 | IYVGNGQMI [p60 449-457] |  | forms a more labile complex with H2-K^d | ~1 | 3–11 |  |  | very rapid | up to 3 h | decreases after CHX–ANM treatment | 0.5 | earlier and faster than p60 217-225 | ~10 | greater than either LLO 91-99 or p60 217225 throughout cellular infection | 1,000 epitopes/cell | ~60 | 9,000 epitopes/cell
